According to ChEMBL document CHEMBL1667809, “Synthesis and in vitro antibacterial activity of 7-(3-alkoxyimino-5-amino/methylaminopiperidin-1-yl)fluoroquinolone derivatives” (Bioorg Med Chem Lett, 2011):
Converted amounts (≈) assume the structure as drawn.

Legend:
[1] = tested on: Staphylococcus aureus; test: Antibacterial activity against Staphylococcus aureus ATCC 25923 after 18 to 24 hrs by agar dilution method; format: functional
Summary of the method: (§1)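 Agar dilution on Petri dishes, each inoculated with 10⁴ cfu of the strain and incubated at 35 °C for 18–24 h. MIC read as the lowest compound concentration giving no visible growth on the plate.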

[2] = tested on: Staphylococcus aureus; test: Antibacterial activity against methicillin-sensitive Staphylococcus aureus 10-04 after 18 to 24 hrs by agar dilution method; format: functional; summary of the method: as §1
[3] = tested on: Staphylococcus aureus; test: Antibacterial activity against methicillin-resistant Staphylococcus aureus 10-05 after 18 to 24 hrs by agar dilution method; format: functional
Summary of the method: (§2)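 Agar dilution on Petri dishes, each inoculated with 10⁴ cfu. Plates incubated at 35 °C for 18–24 h. MIC taken as the lowest test-compound concentration giving no visible growth on the plate. Reference drugs gemifloxacin, ciprofloxacin and levofloxacin run alongside for comparison.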

[4] = tested on: Staphylococcus epidermidis; test: Antibacterial activity against methicillin-sensitive Staphylococcus epidermidis 10-4 after 18 to 24 hrs by agar dilution method; format: functional; summary of the method: as §1
[5] = tested on: Staphylococcus epidermidis; test: Antibacterial activity against methicillin-resistant Staphylococcus epidermidis 10-5 after 18 to 24 hrs by agar dilution method; format: functional; summary of the method: as §2
[6] = tested on: Streptococcus pneumoniae; test: Antibacterial activity against Streptococcus pneumoniae 1001 after 18 to 24 hrs by agar dilution method; format: functional; summary of the method: as §1
[7] = tested on: Streptococcus pyogenes; test: Antibacterial activity against Streptococcus hemolyticus 1002 after 18 to 24 hrs by agar dilution method; format: functional; summary of the method: as §1
[8] = tested on: Klebsiella pneumoniae; test: Antibacterial activity against Klebsiella pneumoniae 10-1 after 18 to 24 hrs by agar dilution method; format: functional; summary of the method: as §1
[9] = tested on: Escherichia coli; test: Antibacterial activity against Escherichia coli ATCC 25922 after 18 to 24 hrs by agar dilution method; format: functional; summary of the method: as §1
[10] = tested on: Escherichia coli; test: Antibacterial activity against Escherichia coli 10-02 after 18 to 24 hrs by agar dilution method; format: functional; summary of the method: as §1
[11] = tested on: Pseudomonas aeruginosa; test: Antibacterial activity against Pseudomonas aeruginosa ATCC 27853 after 18 to 24 hrs by agar dilution method; format: functional; summary of the method: as §1
[12] = tested on: Pseudomonas aeruginosa; test: Antibacterial activity against Pseudomonas aeruginosa 10-1 after 18 to 24 hrs by agar dilution method; format: functional; summary of the method: as §1
[13] = Cytotoxicity against african green monkey Vero cells after 24 hrs; format: cell-based; details: chlorocebus sabaeus
Summary of the method: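 Vero cells exposed to graded compound concentrations for 24 h, then viability assessed; CC₅₀ derived from the viability data.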

[14] = tested on: Staphylococcus epidermidis; test: Ratio of compound MIC to GMFX MIC for methicillin-resistant Staphylococcus epidermidis 10-5; format: functional
[15] = tested on: Staphylococcus epidermidis; test: Ratio of compound MIC to LVFX MIC for methicillin-resistant Staphylococcus epidermidis 10-5; format: functional
[16] = tested on: Staphylococcus aureus; test: Ratio of compound MIC to GMFX MIC for methicillin-sensitive Staphylococcus aureus 10-04; format: functional
[17] = tested on: Staphylococcus aureus; test: Ratio of compound MIC to LVFX MIC for methicillin-sensitive Staphylococcus aureus 10-04; format: functional
[18] = tested on: Staphylococcus aureus; test: Ratio of compound MIC to CPFX MIC for methicillin-sensitive Staphylococcus aureus 10-04; format: functional

| SMILES | MIC [1] | MIC [2] | MIC [3] | MIC [4] | MIC [5] | MIC [6] | MIC [7] | MIC [8] | MIC [9] | MIC [10] | MIC [11] | MIC [12] | CC50 at 24 h [13] | Ratio [14] | Ratio [15] | Ratio [16] | Ratio [17] | Ratio [18] |
| --- | --- | --- | --- | --- | --- | --- | --- | --- | --- | --- | --- | --- | --- | --- | --- | --- | --- | --- |
| C[C@H]1COc2c(N3CCN(C)CC3)c(F)cc3c(=O)c(C(=O)O)cn1c23.C[C@H]1COc2c(N3CCN(C)CC3)c(F)cc3c(=O)c(C(=O)O)cn1c23.O [LEVOFLOXACIN] | 0.125 µg/mL | 8 µg/mL | 32 µg/mL | 2 µg/mL | 8 µg/mL | 0.015 µg/mL | 32 µg/mL | 32 µg/mL |  |  |  |  |  |  |  |  |  |  |
| CNC1C/C(=N\OC)CN(c2c(F)cc3c(=O)c(C(=O)O)cn(C4CC4)c3c2F)C1 (stereo not drawn) | 0.25 µg/mL (≈ 0.595 µM) | 2 µg/mL (≈ 4.76 µM) | 8 µg/mL (≈ 19 µM) | 2 µg/mL (≈ 4.76 µM) | 2 µg/mL (≈ 4.76 µM) | 1 µg/mL (≈ 2.38 µM) | 8 µg/mL (≈ 19 µM) | 128 µg/mL (≈ 304 µM) | 0.25 µg/mL (≈ 0.595 µM) | 0.25 µg/mL (≈ 0.595 µM) | 8 µg/mL (≈ 19 µM) | 128 µg/mL (≈ 304 µM) | 1020 µM | 2 | 2 |  |  |  |
| CO/N=C1\CC(N)CN(c2c(F)cc3c(=O)c(C(=O)O)cn(C4CC4)c3c2F)C1 (stereo not drawn) | 0.25 µg/mL (≈ 0.615 µM) | 0.5 µg/mL (≈ 1.23 µM) | 8 µg/mL (≈ 19.7 µM) | 4 µg/mL (≈ 9.84 µM) | 8 µg/mL (≈ 19.7 µM) | 0.25 µg/mL (≈ 0.615 µM) | 128 µg/mL (≈ 315 µM) | 128 µg/mL (≈ 315 µM) | 0.25 µg/mL (≈ 0.615 µM) | 0.25 µg/mL (≈ 0.615 µM) | 128 µg/mL (≈ 315 µM) | 128 µg/mL (≈ 315 µM) | 739 µM |  |  | 4 | 4 | 4 |
| CO/N=C1\CC(N)CN(c2nc3c(cc2F)c(=O)c(C(=O)O)cn3C2CC2)C1 (stereo not drawn) | 4 µg/mL (≈ 10.3 µM) | 8 µg/mL (≈ 20.5 µM) | 128 µg/mL (≈ 329 µM) | 2 µg/mL (≈ 5.14 µM) | 16 µg/mL (≈ 41.1 µM) | 4 µg/mL (≈ 10.3 µM) | 128 µg/mL (≈ 329 µM) | 128 µg/mL (≈ 329 µM) | 0.25 µg/mL (≈ 0.642 µM) | 0.25 µg/mL (≈ 0.642 µM) | 128 µg/mL (≈ 329 µM) | 128 µg/mL (≈ 329 µM) | 822 µM |  |  |  |  |  |
| CCO/N=C1\CC(NC)CN(c2nc3c(cc2F)c(=O)c(C(=O)O)cn3C2CC2)C1 (stereo not drawn) | 2 µg/mL (≈ 4.79 µM) | 4 µg/mL (≈ 9.58 µM) | 8 µg/mL (≈ 19.2 µM) | 8 µg/mL (≈ 19.2 µM) | 16 µg/mL (≈ 38.3 µM) | 4 µg/mL (≈ 9.58 µM) | > 128 µg/mL | > 128 µg/mL | 0.25 µg/mL (≈ 0.599 µM) | 0.25 µg/mL (≈ 0.599 µM) | 128 µg/mL (≈ 307 µM) | > 128 µg/mL | 731 µM |  |  |  |  |  |
| CO/N=C1\CC(N)CN(c2cc3c(cc2F)c(=O)c(C(=O)O)cn3C2CC2)C1 (stereo not drawn) | 0.5 µg/mL (≈ 1.29 µM) | 4 µg/mL (≈ 10.3 µM) | 64 µg/mL (≈ 165 µM) | 8 µg/mL (≈ 20.6 µM) | 16 µg/mL (≈ 41.2 µM) | 4 µg/mL (≈ 10.3 µM) | 128 µg/mL (≈ 330 µM) | 64 µg/mL (≈ 165 µM) | 0.25 µg/mL (≈ 0.644 µM) | 0.25 µg/mL (≈ 0.644 µM) | 2 µg/mL (≈ 5.15 µM) | > 128 µg/mL | 593 µM |  |  |  |  |  |
| CCO/N=C1\CC(N)CN(c2nc3c(cc2F)c(=O)c(C(=O)O)cn3C2CC2)C1 (stereo not drawn) | 4 µg/mL (≈ 9.92 µM) | 2 µg/mL (≈ 4.96 µM) | 16 µg/mL (≈ 39.7 µM) | 4 µg/mL (≈ 9.92 µM) | 8 µg/mL (≈ 19.8 µM) | 4 µg/mL (≈ 9.92 µM) | 128 µg/mL (≈ 317 µM) | 128 µg/mL (≈ 317 µM) | 0.25 µg/mL (≈ 0.62 µM) | 0.5 µg/mL (≈ 1.24 µM) | 128 µg/mL (≈ 317 µM) | 128 µg/mL (≈ 317 µM) | 967 µM |  |  |  |  |  |
| CO/N=C1\CN(c2nc3c(cc2F)c(=O)c(C(=O)O)cn3C2CC2)CC1CN (stereo not drawn) [GEMIFLOXACIN] | 0.008 µg/mL (≈ 0.0205 µM) | 2 µg/mL (≈ 5.14 µM) | 4 µg/mL (≈ 10.3 µM) | 0.25 µg/mL (≈ 0.642 µM) | 8 µg/mL (≈ 20.5 µM) | 0.008 µg/mL (≈ 0.0205 µM) | 8 µg/mL (≈ 20.5 µM) | 32 µg/mL (≈ 82.2 µM) | 0.015 µg/mL (≈ 0.0385 µM) | 0.06 µg/mL (≈ 0.154 µM) | 2 µg/mL (≈ 5.14 µM) | 1 µg/mL (≈ 2.57 µM) |  |  |  |  |  |  |
